In ChEMBL document CHEMBL4334422, “Toxicities and beneficial protection of H2S donors based on nonsteroidal anti-inflammatory drugs” (Medchemcomm, 2019):
The source made the active and inactive calls.

Assays:
[1] = Toxicity in Wistar kyoto rat assessed as increase in heterochromatin in liver tissue at 10 mg/kg, ip administered for 14 days by TEM assay; format: organism-based; conditions: in vivo, 336 h
Summary of the method: (§1)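 After 14 days of daily intraperitoneal dosing at 10 mg/kg in WKY rats, with vehicle controls, liver and kidney were fixed in 4% glutaraldehyde. Ultrastructure was examined by transmission electron microscopy at 6000-, 10000- and 20000-fold magnification.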

[2] = Toxicity in Wistar kyoto rat assessed as increase in lipid droplets in cytoplasm in liver tissue at 10 mg/kg, ip administered for 14 days by TEM assay; format: organism-based; conditions: in vivo, 336 h; summary of the method: as §1
[3] = Toxicity in Wistar kyoto rat assessed as stromal hyperplasia at 10 mg/kg, ip administered for 14 days by TEM assay; format: organism-based; conditions: in vivo, 336 h; summary of the method: as §1
[4] = Toxicity in Wistar kyoto rat assessed as visible gaps in kidney tissue at 10 mg/kg, ip administered for 14 days by H and E staining based assay; format: organism-based; conditions: in vivo, 336 h
Summary of the method: (§2)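 WKY rats were dosed intraperitoneally at 10 mg/kg daily for 14 days, using the 10% 1,3-propanediol vehicle, with a vehicle control group. Liver and kidney were collected and fixed immediately in 4% glutaraldehyde. Sections were stained with haematoxylin and eosin and scored for structural change under light microscopy.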

Rattus norvegicus [5] = test: Cardioprotective activity in SHR rat assessed as change in muscle fiber mitochondria at 10 mg/kg, ip administered for 14 days by TEM analysis; format: functional, organism-based
Summary of the method: (§3)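 SHRs were given 10 mg·kg⁻¹ intraperitoneally per day for 14 consecutive days, with an ibuprofen comparator and a normal control. Myocardial tissue was then removed. Sections were HE-stained for light microscopy and also examined by transmission electron microscopy at 6000, 10000 and 20000-fold.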

H9c2 = test: Cytoprotective activity against H2O2-induced toxicity in rat H9c2 cells assessed as increase in cell repair at 10 to 80 uM pretreated with compound followed by H2O2 addition and measured after 1 to 8 hrs by giemsa staining based microscopic method; format: functional
Summary of the method: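 H9c2 cells were injured with H₂O₂ (400 µM) for 1, 4 or 8 h to give light, medium and heavy damage, in the presence of compound at 10–80 µM. Acetaminophen or ibuprofen served as controls. Viability was measured as mean ± SD of three experiments. SOD and MDA contents were measured as mean ± SD of four experiments. Morphology was assessed by Giemsa staining under light microscopy.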

Rattus norvegicus [6] = test: Cardioprotective activity in SHR rat assessed as change in myocardial disk dissociation at 10 mg/kg, ip administered for 14 days by TEM analysis; format: functional, organism-based; summary of the method: as §3
[7] = Toxicity in Wistar kyoto rat assessed as swollen renal cells at 10 mg/kg, ip administered for 14 days by H and E staining based assay; format: organism-based; conditions: in vivo, 336 h; summary of the method: as §2
[8] = Toxicity in Wistar kyoto rat assessed as congestion in renal tissue at 10 mg/kg, ip administered for 14 days by H and E staining based assay; format: organism-based; conditions: in vivo, 336 h
Summary of the method: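 WKY rats were given 10 mg·kg⁻¹ intraperitoneally daily for 14 days, with vehicle-treated controls. Liver and kidney were collected and fixed in 4% glutaraldehyde. Tissue was examined after HE staining by light microscopy and by transmission electron microscopy at 6000, 10000 and 20000-fold.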

Measured: Activity

CC(C)Cc1ccc(C(C)C(=O)Oc2ccc(C(N)=S)cc2)cc1 (centres undefined)
Toxic: [1] | [2] | [3] | [4]

CC(=O)Nc1ccc(OC(=O)CCCCC2CCSS2)cc1 (centres undefined)
active: Rattus norvegicus [5] | H9c2 | Rattus norvegicus [6]

CC(C)Cc1ccc(C(C)C(=O)Oc2ccc(-c3cc(=S)ss3)cc2)cc1 (centres undefined)
Toxic: [7] | [8]
